Assay results published in ChEMBL document CHEMBL1152689, “Synthesis, tautomerism, and antimicrobial, anti-HCV, anti-SSPE, antioxidant, and antitumor activities of arylazobenzosuberones” (Bioorg Med Chem, 2009).
Values after ≈ are worked out from the molar mass of the structure shown. Active and inactive are the calls of the source. The calls are words filed in the database; no cut-off is given here.

Test system: Staphylococcus aureus
Experiment: Antimicrobial activity against Staphylococcus aureus at 1.25 ug/mL by agar diffusion method
Assay type: functional
Details: read-out: IZ

SMILES	zone of inhibition at 1.25 µg/mL [mm]
c1ccc2c(c1)CCCc1nnc3nncn3c1-2	5
O=C1/C(=N/Nc2ccc([N+](=O)[O-])cc2)CCCc2ccccc21	0

Test system: Pseudomonas aeruginosa
Experiment: Antimicrobial activity against Pseudomonas aeruginosa at 5 ug/mL by agar diffusion method
Assay type: functional
Details: read-out: IZ

SMILES	zone of inhibition at 5 µg/mL [mm]
c1ccc2c(c1)CCCc1nnc3nncn3c1-2	0
O=C1/C(=N/Nc2ccc([N+](=O)[O-])cc2)CCCc2ccccc21	0

Test system: Escherichia coli
Experiment: Antimicrobial activity against Escherichia coli at 1.25 ug/mL by agar diffusion method
Assay type: functional
Details: read-out: IZ

SMILES	zone of inhibition at 1.25 µg/mL [mm]
c1ccc2c(c1)CCCc1nnc3nncn3c1-2	0
O=C1/C(=N/Nc2ccc([N+](=O)[O-])cc2)CCCc2ccccc21	0

Test system: Staphylococcus aureus
Experiment: Antimicrobial activity against Staphylococcus aureus at 5 ug/mL by agar diffusion method
Assay type: functional
Details: read-out: IZ

SMILES	zone of inhibition at 5 µg/mL [mm]
c1ccc2c(c1)CCCc1nnc3nncn3c1-2	14
O=C1/C(=N/Nc2ccc([N+](=O)[O-])cc2)CCCc2ccccc21	9

Test system: Measles morbillivirus
Experiment: Antiviral activity against Measles virus infected in intracranially dosed hamster assessed as inhibition of subacute sclerosing panencephalitis
Assay type: functional
Details: not given
Summary of the method: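 Hamsters under ether anesthesia injected intracranially, into the subarachnoid space at 2 mm depth, at 5, 10 and 20 mg/kg/day for 10 days. Four animals per group sacrificed on days 1–20. Brains homogenized in PBS and centrifuged, supernatant deproteinized with ethanol, then MIC in brain tissue determined by HPLC and bioassay.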

MIC [µg/mL]	SMILES
6.08 (≈ 19.7 µM)	O=C1/C(=N/Nc2ccc([N+](=O)[O-])cc2)CCCc2ccccc21

Test system: Penicillium italicum
Experiment: Antimicrobial activity against Penicillium italicum at 5 ug/mL by agar diffusion method
Assay type: functional
Details: read-out: IZ

SMILES	zone of inhibition at 5 µg/mL [mm]
c1ccc2c(c1)CCCc1nnc3nncn3c1-2	8
O=C1/C(=N/Nc2ccc([N+](=O)[O-])cc2)CCCc2ccccc21	0

Test system: Candida albicans
Experiment: Antimicrobial activity against Candida albicans at 5 ug/mL by agar diffusion method
Assay type: functional
Details: read-out: IZ

SMILES	zone of inhibition at 5 µg/mL [mm]
c1ccc2c(c1)CCCc1nnc3nncn3c1-2	9
O=C1/C(=N/Nc2ccc([N+](=O)[O-])cc2)CCCc2ccccc21	12

Test system: Staphylococcus aureus
Experiment: Antimicrobial activity against Staphylococcus aureus at 2.5 ug/mL by agar diffusion method
Assay type: functional
Details: read-out: IZ

SMILES	zone of inhibition at 2.5 µg/mL [mm]
c1ccc2c(c1)CCCc1nnc3nncn3c1-2	8
O=C1/C(=N/Nc2ccc([N+](=O)[O-])cc2)CCCc2ccccc21	3

Test system: Syncephalastrum racemosum
Experiment: Antimicrobial activity against Syncephalastrum racemosum at 1.25 ug/mL by agar diffusion method
Assay type: functional
Details: read-out: IZ

SMILES	zone of inhibition at 1.25 µg/mL [mm]
c1ccc2c(c1)CCCc1nnc3nncn3c1-2	0
O=C1/C(=N/Nc2ccc([N+](=O)[O-])cc2)CCCc2ccccc21	4

Molecular target: T1, DNA topoisomerase 1 (Homo sapiens) (UniProt P11387)
T1 sequence (whole entry): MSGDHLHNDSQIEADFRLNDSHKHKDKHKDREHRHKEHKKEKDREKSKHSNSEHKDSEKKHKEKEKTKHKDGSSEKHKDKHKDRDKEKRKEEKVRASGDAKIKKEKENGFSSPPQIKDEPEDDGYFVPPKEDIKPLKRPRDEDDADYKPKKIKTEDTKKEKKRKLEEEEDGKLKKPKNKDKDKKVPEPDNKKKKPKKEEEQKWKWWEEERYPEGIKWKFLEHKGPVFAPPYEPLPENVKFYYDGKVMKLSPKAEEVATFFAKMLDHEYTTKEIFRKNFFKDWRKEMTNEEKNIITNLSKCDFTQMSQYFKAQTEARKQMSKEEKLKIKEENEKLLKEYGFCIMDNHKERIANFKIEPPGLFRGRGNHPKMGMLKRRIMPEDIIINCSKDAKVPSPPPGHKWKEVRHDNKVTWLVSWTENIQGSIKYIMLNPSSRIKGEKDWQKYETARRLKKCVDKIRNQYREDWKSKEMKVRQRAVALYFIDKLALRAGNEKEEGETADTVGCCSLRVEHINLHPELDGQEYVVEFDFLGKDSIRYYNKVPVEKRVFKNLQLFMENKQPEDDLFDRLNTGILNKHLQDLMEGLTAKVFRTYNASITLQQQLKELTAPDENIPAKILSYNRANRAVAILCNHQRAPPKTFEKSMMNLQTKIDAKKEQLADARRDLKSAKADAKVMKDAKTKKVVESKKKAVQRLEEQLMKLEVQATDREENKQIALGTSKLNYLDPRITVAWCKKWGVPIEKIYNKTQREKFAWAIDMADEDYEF
Experiment: Inhibition of topoisomerase 1 relative to etoposide
Details: not given

Ratio	SMILES
4.4	O=C1/C(=N/Nc2ccc([N+](=O)[O-])cc2)CCCc2ccccc21

Test system: Syncephalastrum racemosum
Experiment: Antimicrobial activity against Syncephalastrum racemosum at 2.5 ug/mL by agar diffusion method
Assay type: functional
Details: read-out: IZ

SMILES	zone of inhibition at 2.5 µg/mL [mm]
c1ccc2c(c1)CCCc1nnc3nncn3c1-2	9
O=C1/C(=N/Nc2ccc([N+](=O)[O-])cc2)CCCc2ccccc21	9

Test system: Radical scavenging activity
Experiment: Antioxidant activity assessed as DPPH free radical scavenging activity by measuring reduction in DPPH absorbance by ELISA relative to untreated control
Assay type: functional
Design: concentration or dose not given beside the values
Details: not given
Summary of the method: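 Test compounds dissolved in DMSO, ascorbic acid standard in water, both serially diluted. 10 µl sample added to 90 µl of 100 µM DPPH in methanol and kept in the dark at 37 °C for 30 min. Absorbance read at 515 nm. Blank is DMSO plus DPPH. % reduction = (A_B − A_A)/A_B × 100. Run in triplicate.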

SMILES	Activity [%]
O=C1/C(=N/Nc2ccc([N+](=O)[O-])cc2)CCCc2ccccc21	82

Test system: Penicillium italicum
Experiment: Antimicrobial activity against Penicillium italicum at 2.5 ug/mL by agar diffusion method
Assay type: functional
Details: read-out: IZ

SMILES	zone of inhibition at 2.5 µg/mL [mm]
c1ccc2c(c1)CCCc1nnc3nncn3c1-2	0
O=C1/C(=N/Nc2ccc([N+](=O)[O-])cc2)CCCc2ccccc21	0

Test system: Candida albicans
Experiment: Antimicrobial activity against Candida albicans at 2.5 ug/mL by agar diffusion method
Assay type: functional
Details: read-out: IZ

SMILES	zone of inhibition at 2.5 µg/mL [mm]
c1ccc2c(c1)CCCc1nnc3nncn3c1-2	4
O=C1/C(=N/Nc2ccc([N+](=O)[O-])cc2)CCCc2ccccc21	6

Test system: Hepatitis C virus
Experiment: Antiviral activity against HCV by cell based replicon assay
Assay type: functional, Hepacivirus hominis
Details: not given
Summary of the method: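 HCV replicon cells plated at 1×10^4 per well. Next day incubated at 37 °C with serially diluted compound in DMEM with 2% FBS and 0.5% DMSO. HCV RNA copy number measured by quantitative RT-PCR on total cellular RNA. Each point is the average of five replicates. Cytotoxicity measured by MTS in parallel.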

MIC [µg/mL]	SMILES
1.03 (≈ 3.34 µM)	O=C1/C(=N/Nc2ccc([N+](=O)[O-])cc2)CCCc2ccccc21

Test system: Bacillus subtilis
Experiment: Antimicrobial activity against Bacillus subtilis at 1.25 ug/mL by agar diffusion method
Assay type: functional
Details: read-out: IZ

SMILES	zone of inhibition at 1.25 µg/mL [mm]
c1ccc2c(c1)CCCc1nnc3nncn3c1-2	4
O=C1/C(=N/Nc2ccc([N+](=O)[O-])cc2)CCCc2ccccc21	3

Test system: not listed separately
Experiment: Antioxidant activity assessed as inhibition of peroxynitrite-mediated 3-nitrotyrosine formation by HPLC
Assay type: functional
Details: not given
Summary of the method: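 Tyrosine and peroxynitrite, each 100 µM, reacted with compound at 0–300 µM in 100 mM phosphate buffer pH 7.4 at 37 °C for 15 min. Peroxynitrite made from acidified H2O2 plus KNO2, quenched with NaOH, and kept on ice no longer than 30 min before use.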

IC50 [µM]	SMILES
5.13	O=C1/C(=N/Nc2ccc([N+](=O)[O-])cc2)CCCc2ccccc21

Test system: Penicillium italicum
Experiment: Antimicrobial activity against Penicillium italicum at 1.25 ug/mL by agar diffusion method
Assay type: functional
Details: read-out: IZ

SMILES	zone of inhibition at 1.25 µg/mL [mm]
c1ccc2c(c1)CCCc1nnc3nncn3c1-2	0
O=C1/C(=N/Nc2ccc([N+](=O)[O-])cc2)CCCc2ccccc21	0

Test system: Aspergillus fumigatus
Experiment: Antimicrobial activity against Aspergillus fumigatus at 5 ug/mL by agar diffusion method
Assay type: functional
Details: read-out: IZ

SMILES	zone of inhibition at 5 µg/mL [mm]
c1ccc2c(c1)CCCc1nnc3nncn3c1-2	10
O=C1/C(=N/Nc2ccc([N+](=O)[O-])cc2)CCCc2ccccc21	18

Test system: Aspergillus fumigatus
Experiment: Antimicrobial activity against Aspergillus fumigatus at 2.5 ug/mL by agar diffusion method
Assay type: functional
Details: read-out: IZ

SMILES	zone of inhibition at 2.5 µg/mL [mm]
c1ccc2c(c1)CCCc1nnc3nncn3c1-2	0
O=C1/C(=N/Nc2ccc([N+](=O)[O-])cc2)CCCc2ccccc21	8

Test system: Escherichia coli
Experiment: Antimicrobial activity against Escherichia coli at 5 ug/mL by agar diffusion method
Assay type: functional
Details: read-out: IZ

SMILES	zone of inhibition at 5 µg/mL [mm]
c1ccc2c(c1)CCCc1nnc3nncn3c1-2	9
O=C1/C(=N/Nc2ccc([N+](=O)[O-])cc2)CCCc2ccccc21	8

Test system: Aspergillus fumigatus
Experiment: Antimicrobial activity against Aspergillus fumigatus at 1.25 ug/mL by agar diffusion method
Assay type: functional
Details: read-out: IZ

SMILES	zone of inhibition at 1.25 µg/mL [mm]
c1ccc2c(c1)CCCc1nnc3nncn3c1-2	0
O=C1/C(=N/Nc2ccc([N+](=O)[O-])cc2)CCCc2ccccc21	5

Molecular target: DNA topoisomerase 2-alpha (Mus musculus) (UniProt Q01320)
Sequence (Q01320 whole entry): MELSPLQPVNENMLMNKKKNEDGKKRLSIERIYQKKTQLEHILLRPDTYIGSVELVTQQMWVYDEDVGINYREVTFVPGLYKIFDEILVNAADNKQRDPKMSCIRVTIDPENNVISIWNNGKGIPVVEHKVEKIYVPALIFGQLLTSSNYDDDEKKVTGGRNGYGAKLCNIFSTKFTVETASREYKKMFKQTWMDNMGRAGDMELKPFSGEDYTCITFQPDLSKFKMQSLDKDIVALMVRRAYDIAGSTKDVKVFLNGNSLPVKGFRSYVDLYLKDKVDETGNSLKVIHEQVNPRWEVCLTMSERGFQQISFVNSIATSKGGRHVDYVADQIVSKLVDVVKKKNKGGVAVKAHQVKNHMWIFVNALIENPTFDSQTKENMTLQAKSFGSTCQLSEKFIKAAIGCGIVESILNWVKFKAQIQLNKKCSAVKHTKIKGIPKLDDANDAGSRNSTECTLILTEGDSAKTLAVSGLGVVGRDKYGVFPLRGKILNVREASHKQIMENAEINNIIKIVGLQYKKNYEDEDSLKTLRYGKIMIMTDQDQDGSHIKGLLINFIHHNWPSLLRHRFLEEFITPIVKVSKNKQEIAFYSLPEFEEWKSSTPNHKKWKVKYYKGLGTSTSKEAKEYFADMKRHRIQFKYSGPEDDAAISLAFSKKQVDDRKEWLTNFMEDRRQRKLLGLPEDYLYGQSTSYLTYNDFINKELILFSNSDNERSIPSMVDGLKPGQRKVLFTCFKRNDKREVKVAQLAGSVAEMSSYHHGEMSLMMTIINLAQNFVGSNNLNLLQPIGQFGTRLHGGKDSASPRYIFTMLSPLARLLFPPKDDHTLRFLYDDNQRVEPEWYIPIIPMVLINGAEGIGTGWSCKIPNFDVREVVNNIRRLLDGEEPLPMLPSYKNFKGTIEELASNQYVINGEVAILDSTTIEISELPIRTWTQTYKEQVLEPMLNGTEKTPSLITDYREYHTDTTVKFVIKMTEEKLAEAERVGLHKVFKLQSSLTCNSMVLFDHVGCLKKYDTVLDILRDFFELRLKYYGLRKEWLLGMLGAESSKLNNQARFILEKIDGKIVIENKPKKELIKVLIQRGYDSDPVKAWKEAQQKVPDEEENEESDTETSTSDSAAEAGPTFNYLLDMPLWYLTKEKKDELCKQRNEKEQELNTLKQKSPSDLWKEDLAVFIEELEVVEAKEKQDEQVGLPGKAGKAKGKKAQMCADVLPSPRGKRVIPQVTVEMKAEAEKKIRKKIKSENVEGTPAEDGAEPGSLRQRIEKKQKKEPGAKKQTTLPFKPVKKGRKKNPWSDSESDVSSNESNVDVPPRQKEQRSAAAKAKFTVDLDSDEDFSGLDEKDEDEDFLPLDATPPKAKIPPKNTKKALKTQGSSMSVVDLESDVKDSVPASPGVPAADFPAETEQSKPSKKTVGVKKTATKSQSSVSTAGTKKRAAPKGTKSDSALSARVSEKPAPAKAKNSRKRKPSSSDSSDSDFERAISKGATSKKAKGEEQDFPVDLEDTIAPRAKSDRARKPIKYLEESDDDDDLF
Experiment: Inhibition of topoisomerase 2 from mouse P388 cells assessed as relaxation of pBR322 DNA by agarose gel electrophoresis relative to etoposide
Assay type: cell-based
Details: not given
Summary of the method: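 Topoisomerase II purified from P388 cells. One unit relaxes 0.125 µg supercoiled pBR322 DNA, incubated with or without inhibitor at 30 °C for 1 h in 50 mM Tris-HCl pH 8.0, 100 mM KCl, 10 mM MgCl2, 0.5 mM DTT, 1 mM ATP and 30 µg/ml BSA. Products run on 0.7% agarose in TBE, stained with ethidium bromide and imaged under UV.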

Ratio	SMILES
4.6	O=C1/C(=N/Nc2ccc([N+](=O)[O-])cc2)CCCc2ccccc21

Test system: Candida albicans
Experiment: Antimicrobial activity against Candida albicans at 1.25 ug/mL by agar diffusion method
Assay type: functional
Details: read-out: IZ

SMILES	zone of inhibition at 1.25 µg/mL [mm]
c1ccc2c(c1)CCCc1nnc3nncn3c1-2	0
O=C1/C(=N/Nc2ccc([N+](=O)[O-])cc2)CCCc2ccccc21	0

Test system: Bacillus subtilis
Experiment: Antimicrobial activity against Bacillus subtilis at 2.5 ug/mL by agar diffusion method
Assay type: functional
Details: read-out: IZ

SMILES	zone of inhibition at 2.5 µg/mL [mm]
c1ccc2c(c1)CCCc1nnc3nncn3c1-2	7
O=C1/C(=N/Nc2ccc([N+](=O)[O-])cc2)CCCc2ccccc21	8

Test system: Escherichia coli
Experiment: Antimicrobial activity against Escherichia coli at 2.5 ug/mL by agar diffusion method
Assay type: functional
Details: read-out: IZ

SMILES	zone of inhibition at 2.5 µg/mL [mm]
c1ccc2c(c1)CCCc1nnc3nncn3c1-2	0
O=C1/C(=N/Nc2ccc([N+](=O)[O-])cc2)CCCc2ccccc21	0

Test system: Pseudomonas aeruginosa
Experiment: Antimicrobial activity against Pseudomonas aeruginosa at 1.25 ug/mL by agar diffusion method
Assay type: functional
Details: read-out: IZ

SMILES	zone of inhibition at 1.25 µg/mL [mm]
c1ccc2c(c1)CCCc1nnc3nncn3c1-2	0
O=C1/C(=N/Nc2ccc([N+](=O)[O-])cc2)CCCc2ccccc21	0

Test system: Syncephalastrum racemosum
Experiment: Antimicrobial activity against Syncephalastrum racemosum at 5 ug/mL by agar diffusion method
Assay type: functional
Details: read-out: IZ

SMILES	zone of inhibition at 5 µg/mL [mm]
c1ccc2c(c1)CCCc1nnc3nncn3c1-2	18
O=C1/C(=N/Nc2ccc([N+](=O)[O-])cc2)CCCc2ccccc21	16

Test system: Pseudomonas aeruginosa
Experiment: Antimicrobial activity against Pseudomonas aeruginosa at 2.5 ug/mL by agar diffusion method
Assay type: functional
Details: read-out: IZ

SMILES	zone of inhibition at 2.5 µg/mL [mm]
c1ccc2c(c1)CCCc1nnc3nncn3c1-2	0
O=C1/C(=N/Nc2ccc([N+](=O)[O-])cc2)CCCc2ccccc21	0

Test system: Bacillus subtilis
Experiment: Antimicrobial activity against Bacillus subtilis at 5 ug/mL by agar diffusion method
Assay type: functional
Details: read-out: IZ

SMILES	zone of inhibition at 5 µg/mL [mm]
c1ccc2c(c1)CCCc1nnc3nncn3c1-2	16
O=C1/C(=N/Nc2ccc([N+](=O)[O-])cc2)CCCc2ccccc21	14

Test system: MC-38
Experiment: Antitumor activity against mouse Colon 38 cells implanted in iv dosed C57BL/6 mouse administered as single dose
Assay type: functional, organism-based
Details: not given
Summary of the method: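 Female C57BL/6 mice, 6 weeks old, given about 30 mg Colon 38 tumor tissue s.c. in the flank. Randomized into groups of n = 5 when tumors reached about 300 mm3 (day 1). Compound in 5% glucose given as a single iv tail-vein dose on day 1; controls received 5% glucose. Tumor volume = (length × width²)/2 and body weight tracked.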

SMILES	Activity
O=C1/C(=N/Nc2ccc([N+](=O)[O-])cc2)CCCc2ccccc21	Active
